# Measurements gathered from unrelated publications.
# Protocols differ between the studies behind these lines.
# SMO: Protein smoothened (SMO, Homo sapiens, UniProt Q99835)
# CAMK4: Calcium/calmodulin-dependent protein kinase type IV (CAMK4, Homo sapiens, UniProt Q16566)
Structure (SMILES),target,test,conditions,quantity,result
Cc1cnc(-c2cc(N3CCN(C(=O)CCS(C)(=O)=O)CC3)ncc2Cl)c(C)c1,SMO,"GTPγS binding, agonist, radiometric",cell membranes,Emax,-60.4%
O=C(Nc1cccnn1)N1CCN([C@@H]2CCOc3cc(C(F)(F)F)ccc32)CC1,"Caspase-3 (CASP3, Homo sapiens, UniProt P42574)","cell-free assay, inhibitor",20 µM,inhibition,1%
Cc1ncc(C)n2nc(/C=C/c3nc(N4CCCC4)cc(N4CCOCC4)n3)nc12,"Angiotensin-converting enzyme (ACE, Homo sapiens, UniProt P12821)","enzyme activity, inhibitor",10 µM,inhibition,-13%
CC1=C2C[C@H]3[C@@H](CC=C4C[C@@H](O)CC[C@@]43C)[C@@H]2CC[C@]12O[C@@H]1C[C@H](C)CN[C@H]1[C@H]2C,"Protein smoothened (SMO, Homo sapiens, UniProt Q99835, D473H)","GTPγS binding, agonist, radiometric",cell membranes,Emax,-107%
CC[C@H](C)[C@@H](C(=O)O[C@@H](CC(C)C)C(=O)N[C@@H](CC(C)C)C(=O)N[C@@H](C)/C=C/C(=O)N1C(=O)C=C(OC)[C@@H]1C)N(C)C,"FP2A (Plasmodium falciparum, UniProt Q8I6U4)","enzyme activity, inhibitor, fluorescence",pH 6,kinact/KI,58600 M⁻¹ s⁻¹
COc1cc(C(=O)NC(N)=Nc2ccc(C)c(NC(=O)c3ccc(-c4ccccc4)cc3)c2)cc(OC)c1OC,SMO,"GTPγS binding, agonist, radiometric",cell membranes,Emax,-88.6%
CCN(CC)CCCC[C@H](NC(=O)[C@H](CC(C)C)NC(=O)[C@H](C)NC(=O)[C@H](Cc1ccccc1)NC(=O)c1ccc(C(C)(C)C)cc1)C(=O)N[C@@H](CO)C(=O)OC,"Bromodomain and PHD finger-containing protein 3 (BRPF3, Homo sapiens, UniProt Q9ULD4)","thermal stability, DSF",25 µM,ΔTm,0 °C
C#Cc1n[nH]c2c(-c3cn(C(C)c4ccccn4)c(=O)[nH]c3=O)cc(F)cc12 (centres unmarked),"AP2-associated protein kinase 1 (AAK1, Homo sapiens, UniProt Q2M2I8)","enzyme activity, inhibitor",1 µM,inhibition,4.8%
Nc1ncc(-c2nc(N3CCOCC3)nc(N3CCOCC3)n2)c(C(F)F)n1,"Mitogen-activated protein kinase 15 (MAPK15, Homo sapiens, UniProt Q8TD08)","binding, competition with immobilised ligand",10 µM,remaining binding,100%
Cc1nn(C)cc1-c1nc2c(N3CCN(Cc4ccc(Cl)cc4)CC3)c(Cl)cnc2[nH]1,CAMK4,"binding, competition with immobilised ligand",1 µM,remaining binding,100%
COc1ncccc1-c1cnn2ccc(N3CCN(C(=O)OC(C)C)CC3)nc12,CAMK4,"binding, competition with immobilised ligand",1 µM,remaining binding,100%
